# H9c2 TAG inh – inhibitors of triacylglycerol accumulation, primary screen, cell-based, uHTS, fluorescence, H9c2; hit rate 0.66% among 230,000; AID 651582, 2012; inhibition, % at 12.5 µM; H9c2 cells, Nile Red lipid (TAG) fluorescence; cells loaded with 200 µM oleic acid;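 active = pattern-corrected inhibition of lipid staining of at least 50% with the nuclear-stain viability signal not falling by more than 50%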
# Hep lipid drop – inhibitors of hepatocyte lipid droplet formation, primary screen, imaging, high-throughput imaging, BODIPY stain. AML12 mouse hepatocytes, oleate lipid droplets. inhibition, % at 6.5 µM. hit rate 0.4% among 240,000. AID 1656, 2009;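 active = lipid droplet intensity inhibited by at least 50%, with more than 500 cells counted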
#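 Assay system: AML12 hepatocytes (mouse); Probe or stimulus: oleic acid at 100 µM to induce lipid droplet formation; Dosing: compound at 6.5 µM only; Schedule: compound with oleate, overnight; Detection: fluorescence imaging, 20x objective, two fields per well; Measure: % inhibition of lipid droplet signal.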
# GRK2 aptamer HTS – compounds blocking aptamer binding on GRK2 – biochemical, human GRK2, bead flow cytometry, HTS, primary screen; Beta-adrenergic receptor kinase 1 (Homo sapiens), P25098; FAM-aptamer displacement from GRK2; inhibition of aptamer binding, % at 10 µM; hit rate 0.59% among 330,000; AID 488847, 2010;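 active = inhibition of aptamer binding above 40%, roughly 3 SD of noise, on plates passing a quality check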;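 also: median bead fluorescence of bound FAM aptamer so fluorescent compounds give negative values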
# Arr AP2 block – inhibitors of beta-arrestin/AP2 binding, primary screen, biochemical, GPCR trafficking, flow cytometry; FITC-arrestin peptide / GST-AP2 beads; AP2 beta2 appendage carries R879A mutation; inhibition, % at 10 µM; hit rate 0.31% among 340,000;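 active = inhibition above a set limit, near 3 SD of compounds lacking own fluorescence, cut at about 54% in these data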
#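 System: GST-AP2 R879A bound to glutathione beads, E. coli-expressed. Also added: 50 nM FITC-arrestin peptide. Schedule: compound with beads 12 min RT, then probe 1 h RT. Signal: bead flow cytometry, FITC channel. Read-out basis: percent response.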
# NTR1 agonist – agonists of human NTR1, primary screen, imaging, U2OS cells, beta-arrestin-GFP, high content; Neurotensin receptor type 1 (Homo sapiens), P30989; NTR1-U2OS beta-arrestin-GFP spot imaging, agonist mode; activation, % at 20 µM; hit rate 0.17% among 330,000; AID 493036, 2011;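 active = activation at or above 40% of the spot to cytoplasm intensity ratio, with at least 20 cells analyzed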
# Beta2AR agonist – beta2AR agonists driving receptor internalization, primary screen, cell-based, FAP fluorogen, flow cytometry. AID 504454, 2011. response, % (test concentration not listed). Am2.2-beta2AR cells. hit rate 0.43% among 340,000;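 active = response above a set limit, near 3 SD of response in nonfluorescent compounds, cut at about 42% in these data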
# Target sequence (P07550 whole entry, looked up): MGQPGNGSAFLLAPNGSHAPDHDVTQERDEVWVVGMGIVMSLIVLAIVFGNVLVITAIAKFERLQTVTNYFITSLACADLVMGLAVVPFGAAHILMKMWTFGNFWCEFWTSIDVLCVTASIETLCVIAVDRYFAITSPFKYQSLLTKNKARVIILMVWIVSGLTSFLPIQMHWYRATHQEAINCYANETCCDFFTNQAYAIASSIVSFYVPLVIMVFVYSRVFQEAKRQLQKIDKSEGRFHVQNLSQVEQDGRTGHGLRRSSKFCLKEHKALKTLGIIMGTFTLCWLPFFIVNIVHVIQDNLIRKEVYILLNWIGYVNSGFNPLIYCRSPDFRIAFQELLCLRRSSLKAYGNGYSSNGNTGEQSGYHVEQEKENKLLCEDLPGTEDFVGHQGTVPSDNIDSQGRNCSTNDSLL
# GRK2 CP1 – GRK2 aptamer-displacing inhibitors, retest, confirmation, biochemical, cherry pick 1, bead flow cytometry; shares compounds with GRK2 aptamer HTS; bead-bound GRK2, FAM-aptamer displacement; aptamer displacement, % at 10 µM; hit rate 4% among 2,000;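 active = aptamer displacement above 40%, near three times the noise of non-fluorescent compounds, on plates passing quality checks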;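 also: negative values mostly reflect intrinsic compound fluorescence rather than true enhancement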
# Aptamer quench – fluorescent aptamer quenching in GRK2 counter-screen dose response. shares compounds with GRK2 aptamer HTS. Fluorescent RNA aptamer beads, flow cytometry; active compounds read high. fluorescence change (kMESF span), kMESF (no concentration beside the values). 110 tested, under 10 active. AID 504521;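 active = compounds whose bead fluorescence drops by more than 37 kMESF across the dose range, marking them as dye quenchers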
# FAM quench CP1 – quenches fluorescent RNA aptamer, GRK2 hit artifact. shares compounds with GRK2 aptamer HTS. Carboxyfluorescein RNA aptamer on beads, flow cytometry quenching; active compounds read low. fluorescence response (% of DMSO), % at 10 µM. 2,000 tested, under 10 active. AID 504580;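 active = compounds that quench the bead-bound fluorescent RNA probe, cutting fluorescence to under half of the solvent control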;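 also: counterscreen run without GRK2 so only probe quenching by compound is measured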
# GRK2 confirm 2 – GRK2 aptamer-displacing inhibitors, hit retest, confirmation, biochemical, cherry pick 2, bead flow cytometry. shares compounds with GRK2 aptamer HTS. bead-bound GRK2, FAM-aptamer displacement. inhibition of aptamer binding, % at 10 µM. 360 tested, under 10 active. AID 504782, 2011;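 active = inhibition of aptamer binding above 40%, about triple the noise seen with nonglowing compounds, on plates passing quality control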;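 also: negative values mostly come from compounds that fluoresce themselves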
# FAM quench CP2 – quenches fluorescent RNA aptamer, GRK2 hit artifact; shares compounds with GRK2 aptamer HTS; carboxyfluorescein RNA aptamer beads, flow cytometry quenching; active compounds read low; fluorescence response vs DMSO, % at 10 µM; 360 tested, under 10 active; AID 588494;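 active = response vs DMSO under 50%, meaning signal dropped by over half, treated as fluorescence quencher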;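 also: labelled aptamer on streptavidin beads without GRK2 as a quench counter-screen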
# A number is an active result; 0 = inactive; - = no result shown. Only some compounds are listed: those with a hit (about 2% of all), similar ones and a draw of the others.
SMILES,H9c2 TAG inh,Hep lipid drop,GRK2 aptamer HTS,Arr AP2 block,NTR1 agonist,Beta2AR agonist,GRK2 CP1,FAM quench CP1,others
O=C(CSc1nc2ccc([N+](=O)[O-])cc2s1)NCC1CCCO1 (configuration not stated),-,-,90.0,0,0,0,0,0,
O=C(O)c1ccc(CS(=O)(=O)c2cccc(C(F)(F)F)c2)o1,-,0,0,0,0,0,-,-,GRK2 confirm 2=0;FAM quench CP2=0
Cc1cc(-c2ccc(C(C)C)c(S(=O)(=O)NCCN3CCC(C)CC3)c2)on1,-,0,0,0,0,0,-,-,
CC(C)c1c(O)nc(SCc2ccc(F)cc2)[nH]c1=O,-,0,60,0,0,0,0,0,
CC(OC(=O)c1cccc(S(=O)(=O)N2CCOCC2)c1)C(=O)NC1CCCCC1C (configuration not stated),0,-,0,0,0,0,-,-,
O=C(NC1CCN(C(=O)c2cccc([N+](=O)[O-])c2)CC1)c1ccccc1,-,-,98,0,0,0,0,0,
CCC1Sc2ccc(S(=O)(=O)CCC(=O)Nc3c(Cl)cc(OC)cc3OC)cc2NC1=O (configuration not stated),-,0,0,0,0,0,-,-,GRK2 confirm 2=0;FAM quench CP2=0
C[C@@H](NC(=O)c1nc[nH]c1C(=O)N[C@@H](Cc1ccccc1)C(=O)OCc1ccccc1)c1ccccc1,0,0,0,0,0,0,-,-,
NNC(=O)CSc1cccc2cccnc12,-,0,0,0,0,0,-,-,
O=C(CCc1ccccc1)Nc1nc2n(n1)C(c1ccc(Cl)cc1)CC(=O)N2 (configuration not stated),-,0,100,0,0,0,0,0,
Cc1cccc(C)c1NC(=O)CSc1nnc(-c2ccco2)c(-c2ccco2)n1,0,-,47,0,0,0,0,0,
CCN(CC)c1ccc(NC(=O)c2cc3c(OC)cccc3[nH]2)cc1,-,0,0,0,0,0,0,0,
Cc1ccc(NC(=O)CN2C(=O)N/C(=C/c3cccn3-c3ccc(C(=O)O)cc3)C2=O)cc1,-,0,96.0,0,-,0,86.1,0,Aptamer quench=0
Cc1ccc2[nH]c(CNC(=O)c3ccccc3F)cc2c1,0,0,0,0,0,0,-,-,
CC1(C(=O)Nc2cccc(OC(F)(F)F)c2)Cc2c(-c3ccc4c(c3)OCO4)ccnc2O1 (configuration not stated),0,-,-,-,-,-,-,-,
OCc1cccc[n+]1Cc1ccccc1,0,-,0,0,0,0,-,-,
Cc1c(/C=N\NC(=O)c2c[nH]c3ccccc23)cnn1C,-,0,99.0,0,0,0,0,0,
CC1Sc2ccc(S(=O)(=O)CCC(=O)NC(C)c3ccccc3)cc2NC1=O (configuration not stated),-,0,0,0,0,0,-,-,GRK2 confirm 2=0;FAM quench CP2=0
O=C(OCC(=O)N1CCN(C(=O)c2ccco2)CC1)c1ccccc1,0,0,78,0,0,0,0,0,
COC(=O)c1ccc(S(=O)(=O)NCc2ccco2)o1,0,0,47,0,0,0,0,0,
c1nc2n(n1)C1=C(CCCC1)C1(CCCCC1)N2,0,0,0,0,0,0,-,-,
CC(OC(=O)Cc1c[nH]c2ccccc12)C(=O)N(C)c1ccccc1 (configuration not stated),0,-,0,0,0,0,0,0,
Cc1ccc(NC(=O)/C(C#N)=C(\N)C(Cl)(Cl)Cl)nc1,0,0,0,0,0,0,-,-,
CC(C)(C)n1cnc2cc(NCc3ccc(Br)cc3)ccc21,-,0,0,0,0,0,0,0,
O=C(CCCOc1ccccc1)N1CCN(C(=O)c2ccco2)CC1,-,0,0,0,0,0,-,-,
SMILES,H9c2 TAG inh,Hep lipid drop,GRK2 aptamer HTS,Arr AP2 block,NTR1 agonist,Beta2AR agonist,GRK2 CP1,FAM quench CP1,others
COCCCNC(=O)c1c(N)n(/N=C/c2ccccn2)c2nc3ccccc3nc12,0,-,-,0,0,0,-,-,
O=S(=O)(c1ccccc1OC(F)(F)F)N1CCN(c2ccnc3cc(Cl)ccc23)CC1,0,0,77,0,0,0,-,-,GRK2 confirm 2=0;FAM quench CP2=0
CC(=O)NC1C(=O)N(CCN2CCOCC2)c2ccc(Cl)cc21 (configuration not stated),-,0,98.0,0,-,0,0,0,
Cc1c(NC(=O)c2ccc(S(=O)(=O)N(C)C)cc2)cccc1-n1cnnn1,0,-,94.0,0,0,0,0,0,
C[C@H](CO)N1C[C@H](C)[C@@H](CN(C)Cc2cncnc2)Oc2cc(Br)ccc2S1(=O)=O,0,-,-,-,-,-,-,-,
FC(F)(F)c1cnc(COc2cc(Cl)cc(Cl)c2)c(Cl)c1,0,-,0,0,0,0,-,-,
CCC(CC)C(=O)Nc1ccc(C(=O)c2ccccc2)cc1,-,0,61,0,0,0,-,-,GRK2 confirm 2=0;FAM quench CP2=0
CC(=O)Nc1ccc(C(=O)CN2C(=O)NC3(CCCc4ccccc43)C2=O)c(F)c1 (configuration not stated),0,-,0,0,0,0,0,0,
Cc1ccc2[nH]c(-c3ccccc3)c(CN(C)C)c(=O)c2c1,-,-,0,0,0,0,0,0,
N#CCCCc1cc2cc(F)ccc2cn1,0,-,0,0,0,0,-,-,
COC(=O)c1cccc(C23CC4(C2)[C@H](CN(CC2CCCCC2)[C@@H]4c2ccccc2)C3c2ccccc2)c1 (some centres not stated),0,0,85.0,0,0,0,0,0,
CSc1ccccc1NC(=O)COC(=O)c1cnc(C)cn1,0,-,0,0,0,0,-,-,
CCOc1ccc(-n2c(Cc3cc(=O)[nH]c(=O)[nH]3)nnc2SCC(=O)NC2CCCC2)cc1,0,-,0,0,0,0,-,-,
Cc1ccc(/C=C/C(=O)OCC(=O)c2ccc3c(c2)NC(=O)CO3)o1,0,-,0,0,0,0,-,-,
c1ccc(CCc2ccncc2)cc1,0,0,66.0,0,0,0,0,0,
O=C(CCc1nc2ccccc2c(=O)[nH]1)NCC(=O)Nc1ccc(F)c(F)c1,0,-,0,0,0,0,-,-,
